The text below walks through data of publication PMC2841013 (Biochemistry, 2010).

Entries after “also recorded” stand apart in the source; their conditions may differ.

Series [1] relates to 33 representative human bZIPs. Briefly: Coiled-coil array, panel of human bZIPs. The class given is binding.
The next series has as its system CEBPA (C/EBPα). The conditions noted are these: cited from earlier work.
Another series concerns JUN. Briefly: Coiled-coil array vs JUN. In kind it is binding, human. The settings on record: BZLF1 probe 1280 nM.
A further series deals with FOS. Briefly: Coiled-coil array vs FOS. The class given is binding, human. The conditions noted are these: BZLF1 probe 1280 nM. A digest of the protocol:
(§1)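 Leucine-zipper regions of human bZIPs and viral proteins were expressed in E. coli RP3098, purified denaturing via Ni-NTA then reverse-phase HPLC, and printed on aldehyde glass slides. The fluorescently labelled BZLF1 zipper was probed at 1280 nM in phosphate buffer with GdnHCl. Each measurement averaged 8 background-corrected spots and was reported as Sarray or arrayscore, −log(F/Fmax), with F as intensity minus the probe's median signal.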

The test system of a further series is BZLF1. Kind of series: Coiled-coil array, BZLF1 self-association. In kind it is binding, Epstein-Barr virus. The conditions noted are these: BZLF1 leucine zipper; probe 1280 nM.
A further series has as its system CEBPA. Briefly: Coiled-coil array vs CEBPA. The settings on record: BZLF1; leucine-zipper regions; probe 1280 nM. In kind it is binding, human. A digest of the protocol: as §1
The test system of the next series is MAFG on MARE DNA. Briefly: Gel-shift with MAFG on MARE DNA. In kind it is binding, human. The conditions noted are these: MAFG 4 nM, HBZLZ 4, 40, 400, or 4000 nM.
For another series, the system named is MAFB on MARE DNA. Briefly: Gel-shift with MAFB on MARE DNA. The class given is binding, human. The conditions noted are these: MAFB 4 nM, HBZLZ 4, 40, 400, or 4000 nM.
The target of the next series is Q9DGW5. The settings on record: other: circular dichroism. On the technique in general: Circular dichroism is the unequal absorption of left and right circularly polarised light.

Consider “BZLF1: bZIP protein encoded by Epstein-Barr virus (LLQHYREVAAAKSSENDRLRLLLKQM; fluorescently labeled when used as solution probe on the arrays (dye and site not stated); left off: His tag (from the vector pDEST17, modified versions, and the Ni-NTA purification), end not stated,)”, for which the “interaction with human bZIPs on array” value in series [1] (BZLF1 leucine zipper, probe concentration 1280 nM, average of 8 spots) is “not to interact with any human bZIP peptides; also recorded: display almost exclusive homo-association”. The “interaction with CEBPA” value with CEBPA (C/EBPα) is “interact with many viral and cellular proteins including the human bZIP CEBPA (C/EBPα)”. The interaction on array result is on record as “not observed to interact on the arrays” with JUN, “not observed to interact on the arrays” with FOS and “this pairing was not observed in our array experiments” with CEBPA. Also, in the series with BZLF1, the self-association on array result was “observed to self-associate strongly”.
For “BZLF1CT: BZLF1 construct with the C-terminal extension (LLQHYREVAAAKSSENDRLRLLLKQMCPSLDVDSIIPRTPDVLHEDLLNF; fluorescently labeled when used as solution probe on the arrays (dye and site not stated))”, the “interaction with human bZIPs on array” value in series [1] (construct with the C-terminal extension) is “did not interact strongly with any human proteins”.
For “HBZLZ: leucine-zipper-only version of HBZ (DGYTRQLEGEVESLEAERRKLLQEKEDLMGEVNYWQGRLEAMWLQ; fluorescently labeled when used as solution probe on the arrays (dye and site not stated); left off: His tag (from the vector pDEST17, modified versions, and the Ni-NTA purification), end not stated,)”, in the series on MAFG on MARE DNA, the “amount of MAFG bound to DNA” value is given as “The amount of MAF protein bound to DNA was decreased, though a higher concentration of HBZLZ was required. No additional complex was detected”. Also, the “amount of MAFB bound to DNA” value in the series with MAFB on MARE DNA is “The amount of MAF protein bound to DNA was decreased, though a higher concentration of HBZLZ was required. No additional complex was detected”.

B1: MEQ bZIP domain (protein)
chain: KQKLERRRKRNRDAARRRRRKQTDYVDKLHEACEELQRANEHLRKEIRDLRTECTSLRVQLACH
In the case of B1, the “Tm (homo-association)” value with Q9DGW5 is “for MEQ was 35.2 °C”.
